Experimental data reported in ChEMBL document CHEMBL4689842, “EUbOPEN Chemogenomics Library wave 1” (2021).
“And” between values parts separate entries of the source, which are not always exact repeats. Equal values may be shown once.

Tested on: Fibroblast
Assay: Multiplex assay against human fibroblast
Assay type: toxicity, cell-based
Summary of the method: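 Hoechst33342, BioTracker Green Microtubule Cytoskeleton Dye, MitoTracker Red and Annexin V Alexa Fluor 680 were added to live cells at seeding, and imaging on a CQ1 microscope at 37°C and 5% CO2 followed compound addition. Gating by CellPathfinder machine learning separated cells into Hoechst high-intensity objects or normal cells, then normal cells into healthy, pyknosed or fragmented nuclei, then pyknosed cells into mitotic or apoptotic. Per cents of healthy-nucleus cells are reported for the tubulin, mitochondrial-mass and membrane-permeability phenotypes.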

[1] = 12 h, 1 µM, compound concentration 1 uM, replicate 1
[2] = 12 h, 1 µM, compound concentration 1 uM, replicate 2
[3] = 12 h, 10 µM, compound concentration 10 uM, replicate 1
[4] = 12 h, 10 µM, compound concentration 10 uM, replicate 2
[5] = 24 h, 1 µM, compound concentration 1 uM, replicate 1
[6] = 24 h, 1 µM, compound concentration 1 uM, replicate 2
[7] = 24 h, 10 µM, compound concentration 10 uM, replicate 1
[8] = 24 h, 10 µM, compound concentration 10 uM, replicate 2
[9] = 48 h, 10 µM, compound concentration 10 uM, replicate 1
[10] = 48 h, 10 µM, compound concentration 10 uM, replicate 2

COc1cc2nccc(Oc3ccc(NC(=O)Nc4cc(C)on4)c(Cl)c3)c2cc1OC.O
Population Apoptotic (%) [1]: 66% and 58% | Population Fragmented Nuclei (%) [1]: 38% and 29% | Population Healthy Nuclei (%) [1]: 45% and 54% | Population Hoechst High Intensity Objects (%) [1]: 11% and 12% | Population Membrane Permeable-Phenotype (%) [1]: 10% and 8% | Population Mitochondria Different-Phenotype (%) [1]: 10% | Population Mitotic Cells (%) [1]: 33% and 41% | Population Normal (%) [1]: 88% and 87% | Population Pyknosed Nuclei (%) [1]: 16% | Population Tubulin-Different-Phenotype (%) [1]: 13% | Total Cell Count [1]: 229 and 203 | Population Apoptotic (%) [2]: 40% and 50% | Population Fragmented Nuclei (%) [2]: 63% and 48% | Population Healthy Nuclei (%) [2]: 28% and 18% | Population Hoechst High Intensity Objects (%) [2]: 33% and 40% | Population Membrane Permeable-Phenotype (%) [2]: 27% and 28% | Population Mitotic Cells (%) [2]: 60% and 50% | Population Normal (%) [2]: 66% and 59% | Population Tubulin-Different-Phenotype (%) [2]: 38% and 57% | Total Cell Count [2]: 95 and 62 | Population Apoptotic (%) [3]: 47% | Population Fragmented Nuclei (%) [3]: 30% | Population Healthy Nuclei (%) [3]: 31% | Population Hoechst High Intensity Objects (%) [3]: 13% | Population Membrane Permeable-Phenotype (%) [3]: 17% | Population Mitochondria Different-Phenotype (%) [3]: 31% | Population Mitotic Cells (%) [3]: 52% | Population Normal (%) [3]: 86% | Population Pyknosed Nuclei (%) [3]: 37% | Population Tubulin-Different-Phenotype (%) [3]: 77% | Total Cell Count [3]: 163 | Population Apoptotic (%) [4]: 71% | Population Fragmented Nuclei (%) [4]: 11% | Population Healthy Nuclei (%) [4]: 75% | Population Hoechst High Intensity Objects (%) [4]: 3% | Population Membrane Permeable-Phenotype (%) [4]: 36% | Population Mitochondria Different-Phenotype (%) [4]: 97% | Population Mitotic Cells (%) [4]: 28% | Population Normal (%) [4]: 96% | Population Pyknosed Nuclei (%) [4]: 12% | Population Tubulin-Different-Phenotype (%) [4]: 97% | Total Cell Count [4]: 58 | Population Apoptotic (%) [5]: 76% and 68% | Population Fragmented Nuclei (%) [5]: 41% and 26% | Population Healthy Nuclei (%) [5]: 39% and 59% | Population Hoechst High Intensity Objects (%) [5]: 15% and 11% | Population Membrane Permeable-Phenotype (%) [5]: 3% and 0% | Population Mitochondria Different-Phenotype (%) [5]: 42% | Population Mitotic Cells (%) [5]: 23% and 32% | Population Normal (%) [5]: 84% and 88% | Population Pyknosed Nuclei (%) [5]: 19% and 14% | Total Cell Count [5]: 231 and 198 | Population Apoptotic (%) [6]: 25% | Population Fragmented Nuclei (%) [6]: 58% and 53% | Population Healthy Nuclei (%) [6]: 34% and 19% | Population Hoechst High Intensity Objects (%) [6]: 35% and 29% | Population Membrane Permeable-Phenotype (%) [6]: 10% and 22% | Population Mitotic Cells (%) [6]: 75% | Population Normal (%) [6]: 64% and 70% | Total Cell Count [6]: 85 and 67 | Population Apoptotic (%) [7]: 57% | Population Fragmented Nuclei (%) [7]: 29% | Population Healthy Nuclei (%) [7]: 40% | Population Hoechst High Intensity Objects (%) [7]: 19% | Population Membrane Permeable-Phenotype (%) [7]: 11% | Population Mitochondria Different-Phenotype (%) [7]: 53% | Population Mitotic Cells (%) [7]: 42% | Population Normal (%) [7]: 80% | Population Pyknosed Nuclei (%) [7]: 29% | Population Tubulin-Different-Phenotype (%) [7]: 86% | Total Cell Count [7]: 158 | Population Apoptotic (%) [8]: 92% | Population Fragmented Nuclei (%) [8]: 16% | Population Healthy Nuclei (%) [8]: 60% | Population Hoechst High Intensity Objects (%) [8]: 3% | Population Membrane Permeable-Phenotype (%) [8]: 67% | Population Mitochondria Different-Phenotype (%) [8]: 100% | Population Mitotic Cells (%) [8]: 7% | Population Normal (%) [8]: 96% | Population Pyknosed Nuclei (%) [8]: 23% | Population Tubulin-Different-Phenotype (%) [8]: 97% | Total Cell Count [8]: 58 | Population Apoptotic (%) [9]: 76% | Population Fragmented Nuclei (%) [9]: 33% | Population Healthy Nuclei (%) [9]: 47% | Population Hoechst High Intensity Objects (%) [9]: 22% | Population Membrane Permeable-Phenotype (%) [9]: 10% | Population Mitochondria Different-Phenotype (%) [9]: 60% | Population Mitotic Cells (%) [9]: 23% | Population Normal (%) [9]: 77% | Population Pyknosed Nuclei (%) [9]: 18% | Population Tubulin-Different-Phenotype (%) [9]: 83% | Total Cell Count [9]: 148 | Population Apoptotic (%) [10]: 62% | Population Fragmented Nuclei (%) [10]: 36% | Population Healthy Nuclei (%) [10]: 54% | Population Hoechst High Intensity Objects (%) [10]: 10% | Population Membrane Permeable-Phenotype (%) [10]: 0% | Population Mitochondria Different-Phenotype (%) [10]: 75% | Population Mitotic Cells (%) [10]: 37% | Population Normal (%) [10]: 89% | Population Pyknosed Nuclei (%) [10]: 9% | Population Tubulin-Different-Phenotype (%) [10]: 95% | Total Cell Count [10]: 98
